Reference: PMC5568793 (Science translational medicine, 2017)

How the values were obtained:
[1] = mouse, in vivo, iv
type I collagen [2] = target: T1, type I collagen (Mus musculus, UniProt P11087+Q01149); assay: Lung uptake of probe in bleomycin mouse model of pulmonary fibrosis; type: in vivo
Procedure, shortened: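 Male C57BL/6 mice (10 weeks, 20–28 g) received transtracheal bleomycin at 2.5 U/kg in 50 μL PBS through a cervical incision; sham mice were controls. On day 14, 68Ga probe was given as an i.v. bolus via femoral vein catheter under isoflurane. Dynamic PET-CT ran for 120 min, read as decay-corrected lung VOI %ID/cc. Mice were killed 150 min post-injection and organs weighed and gamma-counted.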

type I collagen [3] = target: T1, type I collagen; assay: PET lung signal in low dose bleomycin vascular leak; type: in vivo; settings: day 14, 50-80 min after injection
Procedure, shortened: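 Male C57Bl/6 mice received intratracheal low-dose bleomycin (0.1 U/kg) and/or FTY720 (1 mg/kg i.p. thrice weekly), with 1E6 (1 mg/kg i.p. thrice weekly) where stated, all from day 0. On day 14, under isoflurane, 68Ga probe was given as an i.v. femoral bolus. Static PET ran for 30 min starting 50 min post-injection, with CT. MLEM reconstruction was used; lung VOIs of about 65 mm3 were read as decay-corrected %ID/cc.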

type I collagen [4] = target: T1, type I collagen; assay: Ex vivo lung uptake in low dose bleomycin vascular leak; settings: day 14, 2.5 h post injection
Procedure, shortened: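 Male C57Bl/6 mice, 7–8 weeks old, received a single intratracheal bleomycin dose of 0.1 U/kg in saline, with or without FTY720 at 1 mg/kg i.p. three times weekly. 3G9 or isotype 1E6 antibody was given at 1 mg/kg i.p. three times weekly. All dosing started on day 0. On day 14, 68Ga probe was given as an i.v. femoral bolus under isoflurane. Mice were killed 150 min post-injection; the left lung was weighed and gamma-counted.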

T1 sequence (P11087 152-1207 limits assumed): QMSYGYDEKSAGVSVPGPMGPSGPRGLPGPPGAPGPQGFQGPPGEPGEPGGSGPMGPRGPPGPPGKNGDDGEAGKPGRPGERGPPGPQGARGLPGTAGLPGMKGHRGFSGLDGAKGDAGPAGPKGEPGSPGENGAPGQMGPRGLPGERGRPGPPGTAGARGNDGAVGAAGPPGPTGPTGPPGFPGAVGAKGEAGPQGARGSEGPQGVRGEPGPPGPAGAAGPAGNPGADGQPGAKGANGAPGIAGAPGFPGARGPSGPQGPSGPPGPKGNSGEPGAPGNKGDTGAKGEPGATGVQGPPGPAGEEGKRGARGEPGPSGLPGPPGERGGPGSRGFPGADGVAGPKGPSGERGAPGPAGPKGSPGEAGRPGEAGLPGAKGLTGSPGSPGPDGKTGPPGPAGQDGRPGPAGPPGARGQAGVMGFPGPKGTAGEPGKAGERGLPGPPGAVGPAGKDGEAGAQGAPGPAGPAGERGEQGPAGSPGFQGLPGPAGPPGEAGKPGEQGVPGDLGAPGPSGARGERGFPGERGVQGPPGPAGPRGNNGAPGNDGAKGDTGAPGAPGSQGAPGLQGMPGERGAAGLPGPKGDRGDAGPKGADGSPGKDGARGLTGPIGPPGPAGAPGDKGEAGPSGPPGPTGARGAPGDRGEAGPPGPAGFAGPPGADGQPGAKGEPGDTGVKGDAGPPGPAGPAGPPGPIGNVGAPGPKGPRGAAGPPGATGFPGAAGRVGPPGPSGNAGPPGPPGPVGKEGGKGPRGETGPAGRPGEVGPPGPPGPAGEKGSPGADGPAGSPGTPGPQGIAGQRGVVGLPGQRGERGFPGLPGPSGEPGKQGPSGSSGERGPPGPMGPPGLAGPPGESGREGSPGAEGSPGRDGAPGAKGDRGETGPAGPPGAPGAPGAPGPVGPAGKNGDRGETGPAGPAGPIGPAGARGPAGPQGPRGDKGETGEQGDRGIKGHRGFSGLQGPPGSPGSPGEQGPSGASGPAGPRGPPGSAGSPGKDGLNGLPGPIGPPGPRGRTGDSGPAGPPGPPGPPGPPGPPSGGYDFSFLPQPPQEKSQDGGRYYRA
T1 sequence (Q01149 86-1125 limits assumed): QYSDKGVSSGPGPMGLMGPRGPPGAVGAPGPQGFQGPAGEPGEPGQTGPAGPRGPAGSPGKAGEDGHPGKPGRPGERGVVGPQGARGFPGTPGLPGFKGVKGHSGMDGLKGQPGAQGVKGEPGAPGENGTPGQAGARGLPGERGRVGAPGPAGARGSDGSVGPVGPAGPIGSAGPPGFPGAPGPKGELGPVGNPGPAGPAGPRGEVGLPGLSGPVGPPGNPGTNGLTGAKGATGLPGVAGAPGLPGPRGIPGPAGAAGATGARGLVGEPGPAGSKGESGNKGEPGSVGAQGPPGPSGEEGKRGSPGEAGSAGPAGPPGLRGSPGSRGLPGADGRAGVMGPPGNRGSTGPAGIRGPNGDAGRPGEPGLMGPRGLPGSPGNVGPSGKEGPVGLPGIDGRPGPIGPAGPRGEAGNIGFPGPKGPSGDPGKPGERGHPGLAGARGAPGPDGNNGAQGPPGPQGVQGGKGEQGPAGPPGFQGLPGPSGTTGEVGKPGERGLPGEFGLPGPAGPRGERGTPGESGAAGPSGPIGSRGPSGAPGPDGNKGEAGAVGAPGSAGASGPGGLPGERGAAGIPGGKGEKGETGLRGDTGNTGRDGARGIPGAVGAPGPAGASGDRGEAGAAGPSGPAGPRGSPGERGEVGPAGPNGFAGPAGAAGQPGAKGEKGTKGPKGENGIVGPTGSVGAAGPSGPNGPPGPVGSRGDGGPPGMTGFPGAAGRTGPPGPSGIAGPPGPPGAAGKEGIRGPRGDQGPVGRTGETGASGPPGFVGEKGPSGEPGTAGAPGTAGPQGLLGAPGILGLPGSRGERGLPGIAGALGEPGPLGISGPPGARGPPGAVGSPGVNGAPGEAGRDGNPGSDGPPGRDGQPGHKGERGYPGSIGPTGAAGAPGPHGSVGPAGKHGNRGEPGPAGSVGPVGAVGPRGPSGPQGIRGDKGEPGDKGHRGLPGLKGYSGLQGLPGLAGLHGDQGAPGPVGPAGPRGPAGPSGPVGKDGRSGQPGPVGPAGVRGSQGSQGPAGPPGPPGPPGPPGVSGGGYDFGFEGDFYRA

ex vivo lung uptake, BM-mice day 14 relative to sham animals (type I collagen [2]; BM day 14 (n=7) vs sham (n=11)): 5 fold
probe uptake in fibrotic mouse lungs compared to control lungs (type I collagen [2]; discussion statement, mouse models of pulmonary fibrosis): 6 fold
PET lung signal (type I collagen [3]; FTY mice (FTY720 only), n=6): 1.5 ± 0.1 %ID/cc
PET lung signal (type I collagen [3]; LDB mice (low dose BM only), n=4): 1.7 ± 0.1 %ID/cc
PET lung signal (type I collagen [3]; LDBVL+1E6 mice (irrelevant antibody), n=11): 3.0 ± 0.2 %ID/cc
PET lung signal (type I collagen [3]; LDBVL+3G9 mice (anti-αvβ6 antibody), n=11): 1.9 ± 0.2 %ID/cc
ex vivo lung uptake, LDBVL group relative to FTY group (type I collagen [4]): five times more uptake
ex vivo lung uptake, LDBVL group relative to LDB group (type I collagen [4]): three times more
ex vivo lung uptake, LDBVL+1E6 group relative to 3G9-treated group (type I collagen [4]): six times higher uptake
ex vivo lung uptake, LDBVL+1E6 group relative to LDBVL+3G9 group (type I collagen [4]): three times more uptake
SMILES: CC(C)C[C@H](NC(=O)[C@@H]1CSSC[C@H](NC(=O)[C@H](Cc2c[nH]cn2)NC(=O)[C@H](Cc2c[nH]c3ccccc23)NC(=O)[C@H](CCCCNC(=O)CNC(=O)CCC(C(=O)O)N2CCN(CC(=O)O)CCN(CC(=O)O)CC2)NC(=O)CCC(C(=O)O)N2CCN(CC(=O)O)CCN(CC(=O)O)CC2)C(=O)N[C@@H]([C@@H](C)O)C(=O)N[C@@H]([C@@H](C)O)C(=O)N[C@@H](CCCCNC(=O)CNC(=O)CCC(C(=O)O)N2CCN(CC(=O)O)CCN(CC(=O)O)CC2)C(=O)N[C@@H](Cc2ccccc2)C(=O)N2CCC[C@H]2C(=O)N[C@@H](Cc2c[nH]cn2)C(=O)N[C@@H](Cc2c[nH]cn2)C(=O)N[C@@H](Cc2ccc(O)cc2)C(=O)N1)C(=O)N[C@@H](Cc1ccc(O)cc1)C(=O)N[C@@H](Cc1ccc(-c2ccccc2)cc1)C(N)=O (some centres unmarked) [^68Ga-CBP8, metal not drawn]
blood half-life [1]: 32.9 ± 4.5 min
